According to ChEMBL document CHEMBL1151862, “Quaternary ammonium N,N-dichloroamines as topical, antimicrobial agents” (Bioorg Med Chem Lett, 2009):
Converted amounts (≈) assume the structure as drawn.

How the values were obtained:
[1] = Stability in saline solution assessed as half life at pH 4; format: physicochemical
How it was run: (§1)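 Aqueous half-life is reported in days. Media were saline at pH 4, phosphate at pH 7, and, for some analogs, 0.6% borate buffer at pH 7. Biological testing was limited to analogs with aqueous stability above 24 h at 40 °C.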

[2] = Stability in 0.6% borate buffer assessed as half life at pH 7; format: physicochemical; how it was run: as §1
Candida albicans = assay: Antifungal activity against Candida albicans ATCC 10231 after 1 hr by CLSI M26-A based method at room temperature; format: functional; conditions: ATCC 10231, 1 h
How it was run: (§2)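 Minimum bactericidal (bacteria) or fungicidal (C. albicans) concentration was determined by a modified CLSI M26-A method. Isotonic saline at pH 4 replaced Mueller–Hinton broth because chlorine reacts with broth components. Exposure was shortened from 16–20 h at 35 °C to 1 h at room temperature.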

Escherichia coli = assay: Antibacterial activity against Escherichia coli ATCC 25922 after 1 hr by CLSI M26-A based method at room temperature; format: functional; conditions: ATCC 25922, 1 h; how it was run: as §2
Staphylococcus aureus = assay: Antibacterial activity against Staphylococcus aureus ATCC 29213 after 1 hr by CLSI M26-A based method at room temperature; format: functional; conditions: ATCC 29213, 1 h; how it was run: as §2
[3] = Stability in phosphate buffer assessed as half life at pH 7; format: physicochemical; how it was run: as §1
[4] = Stability in water assessed as half life at pH 4 at 40 degC; format: physicochemical

Row | Compound | half-life [1] [days] | half-life [2] [days] | MFC (Candida albicans) [µg/mL] | MBC (Escherichia coli) [µg/mL] | MBC (Staphylococcus aureus) [µg/mL] | half-life [3] [days] | half-life [4] [days]
1 | CC(=O)N1CC[N+](C)(CC(C)(C)N(Cl)Cl)CC1.[Cl-] | 37 | 6 | > 1020 | 16 | 64 |  | 
2 | CC(C)(C[N+](C)(C)CCS(=O)(=O)O)N(Cl)Cl.[Cl-] | > 180 |  | 128 | 16 | 64 | 19 | 
3 | CC(C)(COCCCS(=O)(=O)O)N(Cl)Cl |  |  |  |  |  |  | 0.104
4 | CC(C)(Cc1ncnn1CCS(=O)(=O)O)N(Cl)Cl | 21 |  | 64 (≈ 202 µM) | 2 (≈ 6.31 µM) | 4 (≈ 12.6 µM) | 23 | 
5 | CC(C)(C[N+](C)(C)C)N(Cl)Cl.[Cl-] | > 325 |  | 128 | 8 | 16 | > 396 | 
6 | CC(C)(CC(=O)OCCS(=O)(=O)O)N(Cl)Cl |  |  |  |  |  |  | > 95
7 | CC(C)(C[N+]1(C)CCCCC1)N(Cl)Cl.[Cl-] | > 122 |  | 64 | 8 | 16 | 100 | 
8 | CC(C)(Cc1nc(CS(=O)(=O)O)no1)N(Cl)Cl | 106 |  | 16 (≈ 52.6 µM) | 4 (≈ 13.2 µM) | 2 (≈ 6.58 µM) | 17 | 
9 | C[n+]1ccc(CCC(C)(C)N(Cl)Cl)cc1.[Cl-] | > 60 | 20 | 1020 | 2 | 8 |  | 
10 | CC(C)(CC(=O)OCC[N+]1(C)CCCCC1)N(Cl)Cl.[Cl-] | > 72 |  |  | 2 | 4 | 7 | 
11 | C[S+](C)CC(C)(C)N(Cl)Cl.[Cl-] | > 67 |  | 128 | 4 | 8 | 1 | 
12 | CC(C)(CC(=O)NCCS(=O)(=O)O)N(Cl)Cl | 33 | 36 | 64 (≈ 218 µM) | 2 (≈ 6.82 µM) | 8 (≈ 27.3 µM) |  | 
13 | Cn1nc[n+](C)c1CC(C)(C)N(Cl)Cl.[Cl-] | 67 |  | 16 | 2 | 4 | 5 | 
14 | CC(C)(CNC(=O)CCS(=O)(=O)O)N(Cl)Cl |  |  |  |  |  |  | 0.5
15 | CC(C)(C[N+]1(C)CCOCC1)N(Cl)Cl.[Cl-] | < 1 |  |  |  |  | < 1 | 
16 | CC(C)(CS(=O)(=O)[O-])N(Cl)Cl.[Na+] | > 730 |  | 32 | 2 | 2 | > 300 | 
17 | Cc1nc(CC(C)(C)N(Cl)Cl)n(CCS(=O)(=O)O)n1 | 46 |  | 64 (≈ 193 µM) | 4 (≈ 12.1 µM) | 4 (≈ 12.1 µM) | 50 | 
18 | CN(CC[N+](C)(C)C)C(=O)CC(C)(C)N(Cl)Cl.[Cl-] | 4 |  | 32 | 2 | 16 | 6 | 
19 | Cc1nn(C)c(CC(C)(C)N(Cl)Cl)[n+]1C.[Cl-] | 61 |  | 32 | 4 | 8 | 4 | 
20 | CN(CCS(=O)(=O)O)C(=O)CC(C)(C)N(Cl)Cl | 1 |  | 32 (≈ 104 µM) | 1 (≈ 3.26 µM) | 2 (≈ 6.51 µM) | 1 | 
21 | CC(C)(c1cn(CCS(=O)(=O)O)nn1)N(Cl)Cl | 10 |  | 32 (≈ 106 µM) | 4 (≈ 13.2 µM) | 8 (≈ 26.4 µM) | 5 | 
